{
  "source": "paper PMC4229392",
  "about": "(Investigational new drugs, 2014)",
  "key": {"[1]": {"assay": "Urine PK, renal clearance of alisertib", "type": "in vivo, human", "in_short": "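Urine was collected only from patients dosed at 40 mg BID or higher. Samples were taken pre-dose on day 1 and pooled over 0–12 h after the day 7 morning dose of the 7-day oral BID course. Renal clearance was derived from the day 7 collection in 12 patients (10 at 50 mg BID, 2 at 60 mg BID). Quantitation was by LC-MS/MS.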"}, "[2]": {"tested_on": "patients with advanced, non-hematologic malignancies"}, "[3]": {"tested_on": "advanced, non-hematologic malignancies", "assay": "Antitumor activity by RECIST version 1.1", "type": "in vivo, human"}, "[4]": {"tested_on": "AAK inhibition in xenograft models", "conditions": "cited from earlier work"}, "[5]": {"assay": "Plasma pharmacokinetics of alisertib ECT", "type": "in vivo, human", "conditions": "for Tmax: human, plasma", "in_short": "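Adults with advanced non-haematologic cancers took oral enteric-coated tablets at 10–60 mg BID for 7 days, then 14 days off (21-day cycles). In cycle 1, plasma was sampled within 1 h before the morning dose and at 0.5–12 h post-dose on days 1 and 7. Further samples were taken 12–132 h after the day 7 evening dose. A validated LC-MS/MS assay and non-compartmental analysis were used. Geometric means were reported only for cohorts of at least 2 patients.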"}, "[6]": {"conditions": "acidic solution; preclinical evaluations; cited from earlier work"}, "[7]": {"conditions": "cited from earlier work"}, "[8]": {"conditions": "human, in vivo, 7 days of each 21-day cycle"}, "[9]": {"conditions": "steady-state (day 7), ECT, 20 mg BID (n = 3)"}, "[10]": {"conditions": "steady-state (day 7), ECT, 40 mg BID (n = 3)"}, "[11]": {"conditions": "steady-state (day 7), ECT, 50 mg BID (n = 11)"}, "[12]": {"conditions": "steady-state (day 7), ECT, 60 mg BID (n = 2)"}},
  "note": "Where “and” joins values, the source holds several entries; their conditions need not be identical. Identical values can stand only once. Entries after “also recorded” stand apart in the source; their conditions may differ.",
  "data": [
    {"compound": "COc1cc(Nc2ncc3c(n2)-c2ccc(Cl)cc2C(c2c(F)cccc2OC)=NC3)ccc1C(=O)O", "note": "[alisertib]", "values": [
      {"measurement": "Renal clearance (in words)", "setting": "[1]; in vivo", "result": "negligible"},
      {"measurement": "Renal clearance as share of apparent oral clearance", "setting": "[1]; urine 0 to 12 h postdose day 7, 12 patients (50 and 60 mg BID)", "result": "less than 0.1%"},
      {"measurement": "Patients with drug-related SAEs in the MTD cohort", "setting": "[2]; 50 mg BID", "result": 4, "unit": "patients"},
      {"measurement": "Patients who died during the first treatment cycle", "setting": "[2]; 50 mg starting dose, not considered related to alisertib", "result": 2, "unit": "patients"},
      {"measurement": "Maximum tolerated dose (MTD)", "setting": "[2]; ECT, × 7 days in a 21-day cycle", "result": 50, "unit": "mg BID"},
      {"measurement": "Patients in whom dose reductions were necessary", "setting": "[2]; human, in vivo", "result": 21, "unit": "%"},
      {"measurement": "Patients who discontinued treatment due to AEs", "setting": "[2]; human, in vivo", "result": 29, "unit": "%"},
      {"measurement": "Patients with any grade of drug-related central nervous system (CNS) AEs", "setting": "[2]; human, in vivo", "result": 33, "unit": "%"},
      {"measurement": "Patients with cycle 1 dose-limiting toxicity (grade 4 febrile neutropenia)", "setting": "[2]; human, in vivo", "result": "1 of 13"},
      {"measurement": "Patients with dose reduction for neutropenia", "setting": "[2]; human, in vivo", "result": 13, "unit": "%"},
      {"measurement": "Patients with dose reduction for thrombocytopenia", "setting": "[2]; human, in vivo", "result": 8, "unit": "%"},
      {"measurement": "Patients with drug-related CNS AE dizziness", "setting": "[2]; human, in vivo", "result": 2, "unit": "n"},
      {"measurement": "Patients with drug-related CNS AE hypersomnia", "setting": "[2]; human, in vivo", "result": 5, "unit": "n"},
      {"measurement": "Patients with drug-related CNS AE memory impairment", "setting": "[2]; human, in vivo", "result": 3, "unit": "n"},
      {"measurement": "Patients with drug-related grade 3 or higher gastrointestinal AEs", "setting": "[2]; human, in vivo", "result": 25, "unit": "%"},
      {"measurement": "Patients with drug-related grade 3 or higher hematologic AEs", "setting": "[2]; human, in vivo", "result": 50, "unit": "%"},
      {"measurement": "Patients with drug-related neutropenia", "setting": "[2]; human, in vivo", "result": 50, "unit": "%"},
      {"measurement": "Patients with treatment-related fatigue", "setting": "[2]; human, in vivo", "result": 33, "unit": "%"},
      {"measurement": "Alopecia, all-grade treatment-related AE", "setting": "[2]; human, in vivo, 7 days", "result": "10 (42) n (%)"},
      {"measurement": "Anemia, all-grade treatment-related AE", "setting": "[2]; human, in vivo, 7 days", "result": "3 (13) n (%)"},
      {"measurement": "Decreased appetite, all-grade treatment-related AE", "setting": "[2]; human, in vivo, 7 days", "result": "5 (21) n (%)"},
      {"measurement": "Diarrhea, all-grade treatment-related AE", "setting": "[2]; human, in vivo, 7 days", "result": "10 (42) n (%)"},
      {"measurement": "Diarrhea, grade ≥3 treatment-related AE", "setting": "[2]; human, in vivo, 7 days", "result": "2 (8) n (%)"},
      {"measurement": "Fatigue, all-grade treatment-related AE", "setting": "[2]; human, in vivo, 7 days", "result": "8 (33) n (%)"},
      {"measurement": "Fatigue, grade ≥3 treatment-related AE", "setting": "[2]; human, in vivo, 7 days", "result": "2 (8) n (%)"},
      {"measurement": "Febrile neutropenia, all-grade treatment-related AE", "setting": "[2]; human, in vivo, 7 days", "result": "3 (13) n (%)"},
      {"measurement": "Febrile neutropenia, grade ≥3 treatment-related AE", "setting": "[2]; human, in vivo, 7 days", "result": "3 (13) n (%)"},
      {"measurement": "Hypersomnia, all-grade treatment-related AE", "setting": "[2]; human, in vivo, 7 days", "result": "5 (21) n (%)"},
      {"measurement": "Leukopenia, grade ≥3 treatment-related AE", "setting": "[2]; human, in vivo, 7 days", "result": "9 (38) n (%)"},
      {"measurement": "Memory impairment, all-grade treatment-related AE", "setting": "[2]; human, in vivo, 7 days", "result": "3 (13) n (%)"},
      {"measurement": "Nausea, grade ≥3 treatment-related AE", "setting": "[2]; human, in vivo, 7 days", "result": "2 (8) n (%)"},
      {"measurement": "Neutropenia, all-grade treatment-related AE", "setting": "[2]; human, in vivo, 7 days", "result": "12 (50) n (%)"},
      {"measurement": "Neutropenia, grade ≥3 treatment-related AE", "setting": "[2]; human, in vivo, 7 days", "result": "11 (46) n (%)"},
      {"measurement": "Oral candidiasis, all-grade treatment-related AE", "setting": "[2]; human, in vivo, 7 days", "result": "4 (17) n (%)"},
      {"measurement": "Recommended phase 2 dose (RP2D)", "setting": "[2]; human, in vivo, 7 days", "result": 50, "unit": "mg BID"},
      {"measurement": "Severity of CNS AEs (hypersomnia, memory loss, dizziness)", "setting": "[2]; human, in vivo, 7 days", "result": "1–2 grade"},
      {"measurement": "Stomatitis, all-grade treatment-related AE", "setting": "[2]; human, in vivo, 7 days", "result": "10 (42) n (%)"},
      {"measurement": "Stomatitis, grade ≥3 treatment-related AE", "setting": "[2]; human, in vivo, 7 days", "result": "2 (8) n (%)"},
      {"measurement": "Thrombocytopenia, all-grade treatment-related AE", "setting": "[2]; human, in vivo, 7 days", "result": "4 (17) n (%)"},
      {"measurement": "Vomiting, all-grade treatment-related AE", "setting": "[2]; human, in vivo, 7 days", "result": "5 (21) n (%)"},
      {"measurement": "Vomiting, grade ≥3 treatment-related AE", "setting": "[2]; human, in vivo, 7 days", "result": "2 (8) n (%)"},
      {"measurement": "Leukopenia, all-grade treatment-related AE", "setting": "[2]; [8]", "result": "10 (42) n (%)"},
      {"measurement": "Nausea, all-grade treatment-related AE", "setting": "[2]; [8]", "result": "10 (42) n (%)"},
      {"measurement": "Tolerability of dose level", "setting": "[2]; in vivo", "result": "poorly tolerated"},
      {"measurement": "Patients with stable disease", "setting": "[3]; 16 response-evaluable patients", "result": "Nine patients achieved stable disease; also recorded: Nine patients had stable disease"},
      {"measurement": "Responses by RECIST", "setting": "[3]; 16 response-evaluable patients", "result": "No responses by RECIST were observed; also recorded: no complete or partial responses by RECIST were observed"},
      {"measurement": "Patients completing treatment for symptomatic deterioration", "setting": "[3]; N = 24", "result": 21, "unit": "%"},
      {"measurement": "Duration of stable disease, individual patients", "setting": "[3]; censored observations (*)", "result": "3.98 months and 1.28 months and 5.45 months and 6.93 months"},
      {"measurement": "Duration of stable disease, individual patients", "setting": "[3]; not censored", "result": "5.59 months and 2.56 months and 3.48 months and 3.15 months and 8.31 months"},
      {"measurement": "Concentration associated with saturating levels of pharmacodynamic (PD) activity", "setting": "[4]; murine xenograft studies", "result": 1, "unit": "µM"},
      {"measurement": "Concentration associated with AAK inhibition and antitumor activity", "setting": "[4]; preclinical xenograft models", "result": 1, "unit": "µM"},
      {"measurement": "Overall mean peak/trough ratio", "setting": "[5]; BID dosing, all doses", "result": 2.2},
      {"measurement": "Geometric mean steady-state trough concentration", "setting": "[5]; RP2D of 50 mg BID, ECT", "result": "> 1", "unit": "µM"},
      {"measurement": "Accumulation ratio", "setting": "[5]; following BID dosing, all doses", "result": 2.4},
      {"measurement": "Tmax", "setting": "[5]; oral, 40 mg, Median Tmax (range), steady-state (day 7), ECT, 40 mg BID (n = 3)", "result": 3, "unit": "h"},
      {"measurement": "Tmax", "setting": "[5]; oral, 50 mg, Median Tmax (range), steady-state (day 7), ECT, 50 mg BID (n = 11)", "result": 2.4, "unit": "h"},
      {"measurement": "Tmax", "setting": "[5]; oral, 60 mg, Median Tmax (range), steady-state (day 7), ECT, 60 mg BID (n = 2)", "result": 2.8, "unit": "h"},
      {"measurement": "Tmax", "setting": "[5]; po, Overall median Tmax, oral ECT, all doses, range 0–11", "result": "~3", "unit": "h"},
      {"measurement": "Dose dependence of systemic exposure", "setting": "[5]; steady-state (day 7), 10–60 mg BID", "result": "increased with increasing doses"},
      {"measurement": "Mean accumulation ratio (SD)", "setting": "[5]; [9]", "result": "3.0 (1.0)"},
      {"measurement": "Mean peak/trough ratio (SD)", "setting": "[5]; [9]", "result": "2.1 (0.7)"},
      {"measurement": "Mean accumulation ratio (SD)", "setting": "[5]; [10]", "result": "2.3 (0.4)"},
      {"measurement": "Mean peak/trough ratio (SD)", "setting": "[5]; [10]", "result": "2.3 (1.4)"},
      {"measurement": "Mean accumulation ratio (SD)", "setting": "[5]; [11]", "result": "2.2 (0.9)"},
      {"measurement": "Mean peak/trough ratio (SD)", "setting": "[5]; [11]", "result": "2.3 (0.8)"},
      {"measurement": "Mean accumulation ratio", "setting": "[5]; [12]", "result": 2.4},
      {"measurement": "Mean peak/trough ratio", "setting": "[5]; [12]", "result": 1.8},
      {"measurement": "Solubility (in words)", "setting": "[6]", "result": "reduced solubility in acidic solution"},
      {"measurement": "Estimated relative bioavailability (geometric mean ratio of steady state alisertib AUC0-τ) of ECT in reference to PIC", "setting": "[7]; 40 mg BID for 7 days, n = 14, 90% CI: 74.4–108.8%", "result": 90, "unit": "%"},
      {"measurement": "Systemic exposures of ECT formulation compared with PIC formulation", "setting": "[7]; relative bioavailability analysis of phase 1 data", "result": "generally similar"}
    ]}
  ]
}
